Reference: ChEMBL document CHEMBL2417552, “Screen of pseudopeptidic inhibitors of human sirtuins 1-3: two lead compounds with antiproliferative effects in cancer cells” (J Med Chem, 2013)
The source made the active and inactive calls. No cut-off for these calls is given here.

What was measured:
A549 [1] = test: Cytotoxicity against human A549 cells assessed as cell death at 100 uM after 18 hrs by propidium iodide staining-based FACS flow cytometric analysis; type: functional
A549 [2] = test: Cell cycle arrest in human A549 cells assessed as accumulation at G1 phase at 100 uM after 18 hrs by propidium iodide staining-based FACS flow cytometric analysis (reference value: 62.3%); type: functional
A549 [3] = test: Cell cycle arrest in human A549 cells assessed as accumulation at S phase at 100 uM after 18 hrs by propidium iodide staining-based FACS flow cytometric analysis (reference value: 17.8%); type: functional
[4] = Cytotoxicity against human SH-SY5Y cells at 20 uM by LDH assay; type: cell-based
MCF7 [5] = test: Growth inhibition of human MCF7 cells at >= 50 uM after 72 hrs by sulforhodamine B assay
[6] = Cytotoxicity against human ARPE19 cells at 20 uM by LDH assay; type: cell-based; details: arpe-19, 20 µM
MCF7 [7] = test: Cell cycle arrest in human MCF7 cells assessed as accumulation at G1 phase at 100 uM after 18 hrs by propidium iodide staining-based FACS flow cytometric analysis (reference value: 67.6%); type: functional
[8] = target: T1, NAD-dependent protein deacetylase sirtuin-1 (Homo sapiens) (UniProt Q96EB6); test: Inhibition of SIRT1 in etoposide-induced human SH-SY5Y cells assessed as increase in p53 acetylation at Lys382 at 20 uM after 5 hrs by Western blotting analysis; type: cell-based
T1 sequence (whole entry): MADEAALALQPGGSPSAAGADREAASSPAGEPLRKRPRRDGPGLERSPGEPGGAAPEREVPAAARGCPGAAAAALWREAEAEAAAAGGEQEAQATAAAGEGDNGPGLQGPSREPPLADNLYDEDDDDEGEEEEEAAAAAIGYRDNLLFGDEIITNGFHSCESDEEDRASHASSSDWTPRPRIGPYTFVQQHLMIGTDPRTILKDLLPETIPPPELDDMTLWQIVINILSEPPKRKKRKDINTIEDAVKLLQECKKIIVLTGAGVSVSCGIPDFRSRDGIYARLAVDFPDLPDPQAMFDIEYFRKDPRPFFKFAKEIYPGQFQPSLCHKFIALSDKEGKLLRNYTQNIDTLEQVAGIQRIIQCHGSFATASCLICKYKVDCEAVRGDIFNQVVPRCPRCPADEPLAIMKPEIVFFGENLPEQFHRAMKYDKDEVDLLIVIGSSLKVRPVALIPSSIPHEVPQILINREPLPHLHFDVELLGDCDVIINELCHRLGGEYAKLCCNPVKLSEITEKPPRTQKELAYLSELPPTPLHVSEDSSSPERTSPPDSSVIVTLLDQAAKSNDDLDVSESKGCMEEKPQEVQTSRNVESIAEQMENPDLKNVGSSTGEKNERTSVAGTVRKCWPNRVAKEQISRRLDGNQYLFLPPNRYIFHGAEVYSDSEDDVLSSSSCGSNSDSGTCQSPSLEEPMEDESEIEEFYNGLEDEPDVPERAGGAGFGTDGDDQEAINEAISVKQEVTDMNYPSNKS
Procedure, shortened: (§1)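 ARPE-19 or SH-SY5Y cells seeded 24 h ahead, then given 20 μM compound and 100 μM etoposide together for 5 h before harvest. Acetylated p53 detected by Western blot. Mean ± SEM of 2 independent experiments.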

MCF7 [9] = test: Cytotoxicity against human MCF7 cells at 50 uM by LDH assay; type: functional, cell-based
[10] = target: T1, NAD-dependent protein deacetylase sirtuin-1 (Homo sapiens); details: at 50 µM
[11] = target: T1, NAD-dependent protein deacetylase sirtuin-1 (Homo sapiens); test: Inhibition of SIRT1 in etoposide-induced human MCF7 cells assessed as increase in p53 acetylation at Lys382 at 50 uM after 5 hrs by Western blotting analysis; type: cell-based
Procedure, shortened: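 MCF-7 cells seeded 24 h ahead, then given 50 μM compound and 100 μM etoposide together for 5 h before harvest. Acetylated p53 detected by Western blot; run once per compound.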

[12] = target: T1, NAD-dependent protein deacetylase sirtuin-1 (Homo sapiens); test: Inhibition of SIRT1 in etoposide-induced human ARPE19 cells assessed as increase in p53 acetylation at Lys382 at 20 uM after 5 hrs by Western blotting analysis; type: cell-based; procedure, shortened: as §1
A549 [13] = test: Cell cycle arrest in human A549 cells assessed as accumulation at G2 phase at 100 uM after 18 hrs by propidium iodide staining-based FACS flow cytometric analysis (reference value: 19.4%); type: functional
[14] = target: T2, NAD-dependent protein deacetylase sirtuin-1 (Homo sapiens, UniProt Q96EB6); test: Inhibition of human recombinant GST-tagged SIRT1 using KI177 as substrate preincubated for 5 mins followed by enzyme addition measured after 1 hr by fluorescence assay
T2 sequence (Q96EB6 whole entry): T1 sequence (whole entry)
Procedure, shortened: (§2)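 Fluor de Lys deacetylation assay. […] Mix preincubated 5 min at room temperature, started with enzyme, run 1 h at 37°C. Developer with 2 mM nicotinamide then added for 45 min at 37°C before fluorescence reading.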

MCF7 [15] = test: Cell cycle arrest in human MCF7 cells assessed as accumulation at G2 phase at 100 uM after 18 hrs by propidium iodide staining-based FACS flow cytometric analysis (reference value: 14.7%); type: functional
A549 [16] = test: Growth inhibition of human A549 cells at >= 50 uM after 48 hrs by sulforhodamine B assay; type: functional, cell-based
[17] = target: T3, NAD-dependent protein deacetylase sirtuin-2 (Homo sapiens, UniProt Q8IXJ6); test: Inhibition of human recombinant GST-tagged SIRT2 using KI179 as substrate preincubated for 5 mins followed by enzyme addition measured after 1 hr by fluorescence assay; procedure, shortened: as §2
T3 sequence (Q8IXJ6 whole entry): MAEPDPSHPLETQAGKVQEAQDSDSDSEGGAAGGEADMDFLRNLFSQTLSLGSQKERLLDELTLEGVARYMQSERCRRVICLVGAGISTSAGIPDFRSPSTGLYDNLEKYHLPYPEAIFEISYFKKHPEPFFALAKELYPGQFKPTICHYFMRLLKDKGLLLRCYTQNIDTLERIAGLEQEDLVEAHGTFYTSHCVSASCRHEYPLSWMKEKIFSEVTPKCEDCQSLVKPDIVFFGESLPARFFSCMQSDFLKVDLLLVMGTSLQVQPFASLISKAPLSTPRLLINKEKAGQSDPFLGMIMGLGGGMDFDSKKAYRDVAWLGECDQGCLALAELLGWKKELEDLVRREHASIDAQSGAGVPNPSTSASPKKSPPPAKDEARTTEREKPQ

MCF7 [18] = test: Effect on alpha-tubulin acetylation in human MCF7 cells at 50 uM after 6 to 18 hrs by Western blotting analysis; type: functional, cell-based
Procedure, shortened: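 MCF-7 cells seeded 24 h ahead, treated for 6 or 18 h, then lysed in M-PER. Lysates run on SDS-PAGE, transferred to nitrocellulose and probed with mouse monoclonal anti-acetylated α-tubulin and anti-total α-tubulin. Detection with peroxidase anti-mouse secondary and ECL Plus.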

[19] = target: T4, NAD-dependent protein deacetylase sirtuin-2 (Homo sapiens) (UniProt Q8IXJ6); test: Inhibition of human recombinant GST-tagged SIRT2 using KI179 as substrate at 50 uM preincubated for 5 mins followed by enzyme addition measured after 1 hr by fluorescence assay relative to control
T4 sequence (whole entry): T3 sequence (Q8IXJ6 whole entry)
Procedure, shortened: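 Recombinant GST-SIRT2, Fluor de Lys assay in SIRT assay buffer. Acetylated peptide KI179 at 0.7 Km (Km 198 µM) and NAD+ at 0.9 Km (reported Km 547 µM). Buffer, substrate, NAD+ and compound in DMSO preincubated 5 min at room temperature. Enzyme added to start; 1 h at 37 °C. Developer with 2 mM nicotinamide added; 45 min at 37 °C; fluorescence read. Mean ± SD, ≥3 experiments.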

MCF7 [20] = test: Cell cycle arrest in human MCF7 cells assessed as accumulation at S phase at 100 uM after 18 hrs by propidium iodide staining-based FACS flow cytometric analysis (reference value: 12.6%); type: functional
MCF7 [21] = test: Cytotoxicity against human MCF7 cells assessed as cell death at 100 uM after 18 hrs by propidium iodide staining-based FACS flow cytometric analysis; type: functional
MCF7 [22] = test: Growth inhibition of human MCF7 cells up to 200 uM after 72 hrs by sulforhodamine B assay
A549 [23] = test: Growth inhibition of human A549 cells up to 200 uM after 48 hrs by sulforhodamine B assay; type: functional, cell-based
[24] = target: T5, NAD-dependent protein deacetylase sirtuin-3, mitochondrial (Homo sapiens, UniProt Q9NTG7); test: Inhibition of human recombinant His-tagged SIRT3 using KI179 as substrate preincubated for 5 mins followed by enzyme addition measured after 1 hr by fluorescence assay
T5 sequence (Q9NTG7 whole entry): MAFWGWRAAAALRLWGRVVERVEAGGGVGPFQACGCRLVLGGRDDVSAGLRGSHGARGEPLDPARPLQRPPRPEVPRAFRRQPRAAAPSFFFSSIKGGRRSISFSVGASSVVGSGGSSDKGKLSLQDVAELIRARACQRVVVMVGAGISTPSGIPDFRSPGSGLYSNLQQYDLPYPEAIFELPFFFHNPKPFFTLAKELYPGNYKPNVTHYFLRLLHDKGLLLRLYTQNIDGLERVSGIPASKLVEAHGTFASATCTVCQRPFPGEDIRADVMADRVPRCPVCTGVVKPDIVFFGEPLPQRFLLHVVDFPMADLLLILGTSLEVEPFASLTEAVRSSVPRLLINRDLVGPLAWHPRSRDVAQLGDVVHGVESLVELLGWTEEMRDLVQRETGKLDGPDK

[25] = target: T6, NAD-dependent protein deacetylase sirtuin-3, mitochondrial (Homo sapiens) (UniProt Q9NTG7); details: at 50 µM
T6 sequence (whole entry): T5 sequence (Q9NTG7 whole entry)

SMILES	Activity [4]	Activity [6]	inhibition [8]	Activity (MCF7 [9])	inhibition [10]	inhibition [11]	inhibition [12]	IC50 [14]	IC50 [17]	Activity (MCF7 [18])	inhibition [19]	also measured
COc1ccc2[nH]cc(CCNC(=O)[C@H](CCCCNC(C)=S)NC(=O)OCc3ccccc3)c2c1	Non-toxic	Non-toxic	Active	inactive	88%	Active	Active	5.98 µM	25.8 µM	inactive	66%	Activity (A549 [1]): inactive; Activity (A549 [2]): 85.7%; Activity (A549 [3]): 3%; growth inhibition (GI) (MCF7 [5]): Active; Activity (MCF7 [7]): 77.4%; Activity (A549 [13]): 9.9%; Activity (MCF7 [15]): 13.2%; growth inhibition (GI) (A549 [16]): Active; Activity (MCF7 [20]): 5.7%; Activity (MCF7 [21]): inactive
CC(=S)NCCCC[C@H](NC(=O)[C@@H]1C[C@@H](O)CN1C(=O)OCc1ccccc1)C(=O)NCC(=O)c1ccccc1	Non-toxic	Non-toxic	Active	inactive	99%	Active	Active	0.24 µM	1.8 µM	inactive	96%	growth inhibition (GI) (MCF7 [22]): inactive; growth inhibition (GI) (A549 [23]): inactive; IC50 [24]: 3.89 µM; inhibition [25]: 90%
